This note sets out measurements from ChEMBL document CHEMBL2062422, “Design, synthesis and biological evaluation of some novel thienopyrimidines and fused thienopyrimidines as anti-inflammatory agents” (Eur J Med Chem, 2012).

In general, inhibition in vivo refers to the share of the control response that was lost under treatment. One may read the LD50 as the dose at which mortality reaches 50%. A high value points to a less toxic substance.

Data set [1] has as its system Rattus norvegicus. Put plainly: Antiinflammatory activity in albino rat sub-acute inflammatory model assessed as inhibition of formalin-induced paw edema at 10 mg/kg, po administered 1 hr prior to challenge for 7 consecutive days measured at day 1 of challenge.
Data set [2] deals with Rattus norvegicus. Put plainly: Antiinflammatory activity in albino rat acute inflammatory model assessed as inhibition of formalin-induced paw edema at 10 mg/kg, po administered 1 hr prior to challenge measured after 4 hr.
Data set [3] deals with Rattus norvegicus. Put plainly: Antiinflammatory activity in albino rat sub-acute inflammatory model assessed as inhibition of formalin-induced paw edema at 10 mg/kg, po administered 1 hr post challenge for 7 consecutive days measured at day 8 of challenge. Format: functional. The settings on record: in the assay text read “1 hr prior to challenge” for “1 hr post challenge”.

Data set [4] deals with Rattus norvegicus. As to the kind of experiment: Antiinflammatory activity in albino rat sub-acute inflammatory model assessed as inhibition of turpentine-induced granuloma pouch at 10 mg/kg, po administered 1 hr […] for 7 consecutive days measured at day 8 of challenge. Format: functional.
Data set [5] has as its system Rattus norvegicus. As to the kind of experiment: Antiinflammatory activity in albino rat acute inflammatory model assessed as inhibition of formalin-induced paw edema at 10 mg/kg, po administered 1 hr prior to challenge measured after 2 hr.
Data set [6] has as its system Rattus norvegicus. As to the kind of experiment: Antiinflammatory activity in albino rat acute inflammatory model assessed as inhibition of formalin-induced paw edema at 10 mg/kg, po administered 1 hr post challenge measured after 1 hr. It is filed as functional. The settings on record: in the assay text read “administered 1 hr prior to challenge” for “administered 1 hr post challenge”. The method, boiled down:
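Rats were randomised into groups of five. Dosing was 10 mg/kg po, given 1 h before 2% formalin (0.1 mL) was injected subplantar into the left hind paw under light ether anaesthesia. […] Values are mean ± S.E., N = 5 rats.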

A short description of data set [7]: Ulcerogenic activity in po dosed albino rat measured after 24 hrs. The settings on record: in vivo. It is filed as toxicity, organism-based. The method, boiled down:
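Male albino rats (180–200 g), five per group, fasted 12 h with water ad libitum. Compounds given orally as two equal doses at 0 and 12 h on three successive days, 300 mg/kg per day. Control received 1% gum acacia po. Rats killed 6 h after the last dose. Stomachs opened along the greater curvature, washed with cold saline and inspected under 3X magnification for hyperemia, hemorrhage, erosion or ulcer.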

Data set [8] relates to Rattus norvegicus. As to the kind of experiment: Ulcerogenic activity in albino rat assessed as hyperemia at 300 mg/kg/day administered as equal doses at 0 and 12 hrs for three consecutive days measured at 6 hrs post last dose. The settings on record: in vivo. Format: toxicity, organism-based. The gist of the method: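 Male albino rats, 180–200 g, five per group, fasted 12 h with water ad libitum. Dosing was 300 mg/kg/day po, split into equal doses at 0 and 12 h, for 3 successive days. Controls received 1% gum acacia orally. Rats were killed with ether 6 h after the last dose. Stomachs were opened along the greater curvature, washed with cold saline and inspected under a 3X lens for hyperemia, hemorrhage, hemorrhagic erosion or ulcer.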

Data set [9] has as its system Rattus norvegicus. As to the kind of experiment: Acute toxicity in albino rat at 0.1 to 0.3 g/kg/, po measured after 24 hrs. Particulars: in vivo.
Data set [10] concerns Rattus norvegicus. As to the kind of experiment: Antiinflammatory activity in albino rat acute inflammatory model assessed as inhibition of formalin-induced paw edema at 10 mg/kg, po administered 1 hr prior to challenge measured after 1 hr.
The subject of data set [11] is Rattus norvegicus. As to the kind of experiment: Antiinflammatory activity in albino rat sub-acute inflammatory model assessed as inhibition of formalin-induced paw edema at 10 mg/kg, po administered 1 hr prior to challenge for 7 consecutive days measured at day 8 of challenge.

Regarding `Cc1c(C(N)=O)sc2c1c(=O)n(Cc1ccccc1)c1nncn21`, the inhibition in vivo at 10 mg/kg with Rattus norvegicus [1] is 39%; in the data set with Rattus norvegicus [2], 54%; with Rattus norvegicus [3], 32%; with Rattus norvegicus [4], 39.4%; in the data set on Rattus norvegicus [5] it was 43%; with Rattus norvegicus [6], 56%.

With `Cc1c(C(N)=O)sc2c1C(=O)N(Cc1ccccc1)C1=NN=C(c3ccc(Cl)cc3)CN12`, the inhibition in vivo at 10 mg/kg in the data set on Rattus norvegicus [1] was 46%; in the data set on Rattus norvegicus [2], 46%; in the data set on Rattus norvegicus [3], 37%; with Rattus norvegicus [4], 38.5%; with Rattus norvegicus [5] it was 43%; with Rattus norvegicus [6], 44%.

As for `CC1=NN(c2nc3sc(C(N)=O)c(C)c3c(=O)n2Cc2ccccc2)C(=O)C1`, the inhibition in vivo at 10 mg/kg is 39% in the data set with Rattus norvegicus [1]; 46% in the data set with Rattus norvegicus [2]; 34% in the data set with Rattus norvegicus [3]; 38.9% in the data set on Rattus norvegicus [4]; 48% in the data set with Rattus norvegicus [5]; 37% with Rattus norvegicus [6]. The same compound registered an LD50 at 24 h in data set [7] above 300 mg/kg. The Activity result in the data set with Rattus norvegicus [8] and in the data set with Rattus norvegicus [9] was “Non-toxic” throughout.

On to `Cc1c(C(N)=O)sc2nc(S)n(Cc3ccccc3)c(=O)c12`, for which the inhibition in vivo at 10 mg/kg is 4% with Rattus norvegicus [1]; 5% in the data set with Rattus norvegicus [2]; 5% in the data set with Rattus norvegicus [3]; 4.07% in the data set with Rattus norvegicus [4]; 0% in the data set with Rattus norvegicus [5]; 25% in the data set on Rattus norvegicus [6].

`Cc1c(C(N)=O)sc2c1c(=O)n(Cc1ccccc1)c1n[nH]c(=S)n21`: the inhibition in vivo at 10 mg/kg in the data set with Rattus norvegicus [1] amounted to 41%; with Rattus norvegicus [2], 51%; in the data set on Rattus norvegicus [3] it was 34%; with Rattus norvegicus [4] it was 23.1%; with Rattus norvegicus [5] it was 56%; in the data set on Rattus norvegicus [6], 50%. The LD50 at 24 h in data set [7] was above 300 mg/kg. Moreover, the figures for the Activity with Rattus norvegicus [8] and in the data set on Rattus norvegicus [9] were 10% and “Non-toxic”, respectively.

As to `Cc1cc(C)n(-c2nc3sc(C(N)=O)c(C)c3c(=O)n2Cc2ccccc2)n1`, the inhibition in vivo at 10 mg/kg was 39% in the data set with Rattus norvegicus [1]; 49% in the data set on Rattus norvegicus [2]; 32% in the data set on Rattus norvegicus [3]; 40.3% in the data set with Rattus norvegicus [4]; 39% with Rattus norvegicus [5]; 44% in the data set on Rattus norvegicus [6].

For `CC(=O)N1N=C2N(Cc3ccccc3)C(=O)c3c(sc(C(N)=O)c3C)N2C1c1ccc(Br)cc1` (centres undefined), the inhibition in vivo at 10 mg/kg with Rattus norvegicus [1] worked out at 33%; with Rattus norvegicus [2] it was 36%; with Rattus norvegicus [3], 30%; in the data set with Rattus norvegicus [4], 39.8%; with Rattus norvegicus [5], 30%; in the data set on Rattus norvegicus [10], 31%.

`COc1ccc2c(c1)c(CC(=O)O)c(C)n2C(=O)c1ccc(Cl)cc1` [INDOMETHACIN]: in the data set on Rattus norvegicus [8], the Activity is reported as 100%.

On to `Cc1c(C(N)=O)sc2nc(NN)n(Cc3ccccc3)c(=O)c12`, for which the inhibition in vivo at 10 mg/kg is 43% with Rattus norvegicus [1]; 51% in the data set on Rattus norvegicus [2]; 43% in the data set on Rattus norvegicus [3]; 44.8% in the data set on Rattus norvegicus [4]; 61% with Rattus norvegicus [5]; 69% in the data set with Rattus norvegicus [6]. Besides, the LD50 at 24 h in [7] was above 300 mg/kg. Further, the figures for the Activity with Rattus norvegicus [8] and in the data set with Rattus norvegicus [9] were 10% and “Non-toxic”, respectively.

Consider `CSc1nc2sc(C(N)=O)c(C)c2c(=O)n1Cc1ccccc1`, for which the inhibition in vivo at 10 mg/kg was found to be 17% in the data set with Rattus norvegicus [1]; 21% with Rattus norvegicus [11]; 38% with Rattus norvegicus [2]; 11.3% with Rattus norvegicus [4]; 43% in the data set on Rattus norvegicus [5]; 44% in the data set on Rattus norvegicus [6].

For the compound `Cc1c(C(N)=O)sc2c1c(=O)n(Cc1ccccc1)c1nnc(-c3ccc(Br)cc3)n21`, the inhibition in vivo at 10 mg/kg came out at 37% in the data set on Rattus norvegicus [1]; 41% with Rattus norvegicus [2]; 30% in the data set with Rattus norvegicus [3]; 41.2% in the data set on Rattus norvegicus [4]; 39% with Rattus norvegicus [5]; 31% in the data set on Rattus norvegicus [10].

As to `CCOC(=O)Cc1nnc2n(Cc3ccccc3)c(=O)c3c(C)c(C(N)=O)sc3n12`, the figures for the inhibition in vivo at 10 mg/kg with Rattus norvegicus [1], in the data set with Rattus norvegicus [3] and in the data set with Rattus norvegicus [4] were 46%, 37% and 39.8%, respectively.

Take `Cc1c(C(N)=O)sc2c1c(=O)n(Cc1ccccc1)c1n[nH]c(=O)n21`: the inhibition in vivo at 10 mg/kg with Rattus norvegicus [1] turned out to be 43%; with Rattus norvegicus [2] it was 49%; in the data set on Rattus norvegicus [3], 37%; in the data set with Rattus norvegicus [4] it was 38.5%; in the data set on Rattus norvegicus [5] it was 61%; in the data set on Rattus norvegicus [6], 75%. Moreover, the median lethal dose (LD50) at 24 h in data set [7] is above 300 mg/kg. Further, the Activity result with Rattus norvegicus [8] and in the data set with Rattus norvegicus [9] was “Non-toxic” throughout.

For the compound `Cc1c(C(N)=O)sc2nc(-n3nc(-c4ccc(Cl)cc4)cc3N)n(Cc3ccccc3)c(=O)c12`, the inhibition in vivo at 10 mg/kg in the data set on Rattus norvegicus [1] turned out to be 35%; in the data set with Rattus norvegicus [2] it was 46%; with Rattus norvegicus [3], 30%; with Rattus norvegicus [4] it was 40.3%; in the data set on Rattus norvegicus [5], 52%; with Rattus norvegicus [6], 56%. In data set [7], this compound yielded an LD50 at 24 h above 300 mg/kg. For the same compound, the Activity result with Rattus norvegicus [8] and in the data set on Rattus norvegicus [9] was “Non-toxic” each time.

As for `CCOC(=O)CSc1nnc2n(Cc3ccccc3)c(=O)c3c(C)c(C(N)=O)sc3n12`, the inhibition in vivo at 10 mg/kg came out at 41% with Rattus norvegicus [1]; 49% in the data set with Rattus norvegicus [2]; 36% with Rattus norvegicus [3]; 41.2% in the data set on Rattus norvegicus [4]; 61% in the data set on Rattus norvegicus [5]; 56% in the data set with Rattus norvegicus [6]. The same compound had an LD50 at 24 h in data set [7] above 300 mg/kg. In addition, the Activity in the data set with Rattus norvegicus [8] is 20%; in the data set on Rattus norvegicus [9], “Non-toxic”.

Consider `Cc1c(C(N)=O)sc2nc(N/N=C/c3ccc(Br)cc3)n(Cc3ccccc3)c(=O)c12`, for which the inhibition in vivo at 10 mg/kg with Rattus norvegicus [1] worked out at 39%; in the data set with Rattus norvegicus [2] it was 44%; in the data set with Rattus norvegicus [3], 34%; with Rattus norvegicus [4], 34.4%; in the data set with Rattus norvegicus [5], 39%; in the data set on Rattus norvegicus [6], 69%.

For `O=C([O-])Cc1ccccc1Nc1c(Cl)cccc1Cl.[Na+]` [DICLOFENAC SODIUM], the Activity entry in the data set on Rattus norvegicus [8] is listed as “Non-toxic”. The inhibition in vivo at 10 mg/kg in the data set on Rattus norvegicus [6] was determined as 63%.

As for `Cc1c(C(N)=O)sc2c1c(=O)n(Cc1ccccc1)c1nnc(-c3ccccc3Cl)n21`, the inhibition in vivo at 10 mg/kg came out at 33% with Rattus norvegicus [1]; 49% in the data set on Rattus norvegicus [2]; 30% with Rattus norvegicus [3]; 35.7% in the data set on Rattus norvegicus [4]; 43% in the data set on Rattus norvegicus [5]; 37% in the data set on Rattus norvegicus [6].
